Source: ChEMBL document CHEMBL1147173, “Design, synthesis, inhibitory activity, and SAR studies of pyrrolidine derivatives as neuraminidase inhibitors” (Bioorg Med Chem, 2007)
Where a SMILES comes first, the peptide text is derived from it. [ ]: non-standard residue; d: D form. The star is where a group is joined. Hyp = O=C(O)[C@@H]1C[C@@H](O)CN1; Boc = CC(C)(C)OC(=O)*; NHOH = ON*

Biological target: Neuraminidase (Influenza A virus, UniProt B4URF0)
Assay: Inhibition of Influenza A virus type A H3N2 neuraminidase
Outline: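 NA was taken from influenza A virus strains Yuefang 72-243 A and Jifang 90-15 A and prepared by the Laver method. The enzyme in 33 mmol/L MES (pH 3.5) was mixed with 4 mmol/L CaCl₂ and 20 µmol/L MUNANA (added solutions) and incubated for 10 min at 37 °C. The reaction was stopped with 14 mmol/L NaOH in 83% ethanol. Fluorescence was read at 360/450 nm with substrate blanks subtracted. IC50 came from percent inhibition versus concentration, with each point run in duplicate.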

Sequence of Neuraminidase (B4URF0 whole entry): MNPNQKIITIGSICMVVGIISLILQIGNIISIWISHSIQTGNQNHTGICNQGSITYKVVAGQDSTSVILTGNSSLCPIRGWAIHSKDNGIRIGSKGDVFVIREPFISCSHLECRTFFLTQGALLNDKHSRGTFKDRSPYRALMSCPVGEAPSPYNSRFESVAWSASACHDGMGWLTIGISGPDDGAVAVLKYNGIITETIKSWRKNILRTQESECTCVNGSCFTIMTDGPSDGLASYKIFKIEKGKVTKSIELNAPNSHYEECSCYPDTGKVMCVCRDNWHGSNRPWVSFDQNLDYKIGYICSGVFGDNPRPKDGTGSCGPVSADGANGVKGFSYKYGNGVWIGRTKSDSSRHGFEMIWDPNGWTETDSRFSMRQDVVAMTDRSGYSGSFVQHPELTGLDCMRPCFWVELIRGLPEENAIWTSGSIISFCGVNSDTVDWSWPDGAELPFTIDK

SMILES	IC50 (read-out: IC50) [µM]	IC50 (read-out: Log IC50 (converted)) [µM]
C[C@H](NC(=O)OC(C)(C)C)C(=O)N1C[C@@H](N)C[C@H]1C(=O)O	15.8	53.7
C[C@H](NC(=O)OC(C)(C)C)C(=O)N1C[C@@H](N)C[C@H]1C(=O)NO	12.6	40.7
CC[C@H](C)[C@H](NC(=O)OC(C)(C)C)C(=O)N1C[C@@H](N)C[C@H]1C(=O)O	2.71	7.94
CSCC[C@H](NC(=O)OC(C)(C)C)C(=O)N1C[C@@H](N)C[C@H]1C(=O)O	1.56	4.37
CC(C)C[C@H](NC(=O)OC(C)(C)C)C(=O)N1C[C@@H](N)C[C@H]1C(=O)NO	6.13	17.4
O=C(NO)[C@@H]1C[C@@H](O)CN1C(=O)Cc1ccccc1Nc1c(Cl)cccc1Cl	8.54	20
CC(C)[C@H](NC(=O)OC(C)(C)C)C(=O)N1C[C@@H](N)C[C@H]1C(=O)O	4.29	13.2
COC(=O)[C@@H]1C[C@@H](N)CN1C(=O)[C@@H](N)CC(C)C	48	191
CC(C)(C)OC(=O)N[C@@H](Cc1ccccc1)C(=O)N1C[C@@H](N)C[C@H]1C(=O)O	2.4	6.46
CC[C@H](C)[C@H](NC(=O)OC(C)(C)C)C(=O)N1C[C@@H](N)C[C@H]1C(=O)NO	2.1	5.89
O=C(O)[C@@H]1C[C@@H](O)CN1C(=O)Cc1ccccc1Nc1c(Cl)cccc1Cl	19.8	49
CC(C)(C)OC(=O)N[C@@H](Cc1ccccc1)C(=O)N1C[C@@H](N)C[C@H]1C(=O)NO	4.17	10.7
N[C@H]1C[C@@H](C(=O)O)N(C(=O)Cc2ccccc2Nc2c(Cl)cccc2Cl)C1	16.2	39.8
CC(=O)N1C[C@H](O)C[C@@H]1C(=O)O	48.7	282
COC(=O)[C@@H]1C[C@H](N)CN1C(=O)[C@H](C)NC(=O)OC(C)(C)C	83.7	269
N[C@H]1C[C@@H](C(=O)NO)N(C(=O)Cc2ccccc2Nc2c(Cl)cccc2Cl)C1	3.57	8.51
COC(=O)[C@@H]1C[C@@H](O)CN1C(=O)[C@H](C)NC(=O)OC(C)(C)C (Boc-Ala-[Hyp]-OMe)	90.8	288
CC[C@H](C)[C@H](NC(=O)OC(C)(C)C)C(=O)N1C[C@H](O)C[C@H]1C(=O)NO (Boc-Ile-[Hyp]-{NHOH})	2.15	6.03
CC(C)C[C@H](NC(=O)OC(C)(C)C)C(=O)N1C[C@H](O)C[C@H]1C(=O)O (Boc-Leu-[Hyp]-OH)	11.5	33.9
CC(C)C[C@H](NC(=O)OC(C)(C)C)C(=O)N1C[C@H](O)C[C@H]1C(=O)NO (Boc-Leu-[Hyp]-{NHOH})	3.87	11
CC(C)(C)OC(=O)N[C@@H](Cc1ccccc1)C(=O)N1C[C@H](O)C[C@H]1C(=O)O (Boc-Phe-[Hyp]-OH)	2.85	7.59
CC(C)(C)OC(=O)N[C@@H](Cc1ccccc1)C(=O)N1C[C@H](O)C[C@H]1C(=O)NO (Boc-Phe-[Hyp]-{NHOH})	4.27	11
CC(C)[C@H](NC(=O)OC(C)(C)C)C(=O)N1C[C@H](O)C[C@H]1C(=O)O (Boc-Val-[Hyp]-OH)	4.63	14.1
CC(C)[C@H](NC(=O)OC(C)(C)C)C(=O)N1C[C@H](O)C[C@H]1C(=O)NO (Boc-Val-[Hyp]-{NHOH})	6.09	17.8
